Results pooled from the literature.
Lines come from different studies, so protocols differ.

SMILES | host | medium | route | dose | time | setting | concentration
Cc1ccc(-c2cc(C(F)(F)F)nn2-c2ccc(S(N)(=O)=O)cc2)cc1 | male Sprague-Dawley rat | blood | oral | 20 mg/kg | 4 h |  | 6.36 µM
COc1nc(-c2cc(C)c(N[C@@H](C)c3cc(F)cc(F)c3)nn2)ccc1-n1cnc(C)c1 | male Sprague-Dawley rat | CSF | oral | 25 mg/kg | 4 h | multiple doses, once daily | 76.6 ng/mL
CCOC(=O)[C@@]12C[C@@H]1[C@@H](n1ccc3c(NC)nc(C#Cc4ccc(Cl)s4)nc31)[C@H](O)[C@@H]2O | male Sprague-Dawley rat | plasma | oral | 10 mg/kg | 15 min |  | 45.5 ng/mL
COc1ccc2c(=O)n(C)c(-c3ccccc3)nc2c1 | male Sprague-Dawley rat | spleen | oral | 30 mg/kg | 4 h |  | 6.13 ng/mL
Cc1noc(C)c1Cn1cc(N2C(=O)CN(Cc3cccc(O)c3)C2=O)cn1 | male Sprague-Dawley rat | plasma | oral | 30 mg/kg | 2 h |  | 16.5 ng/mL
COc1cccc(-c2n[nH]c(SCc3ccccn3)n2)c1OC | male Sprague-Dawley rat | plasma | oral | 10 mg/kg | 30 min | single dose | 21400 ng/mL
CCc1cc(-c2noc(-c3cc(OC)nc(C4CCCC4)c3)n2)cc(C)c1OC[C@@H](O)CO | Wistar rat | plasma | oral | 0.3 mg/kg | 24 h | single dose | 5 ng/mL
CCCOc1ccc(OC)c(F)c1C(=O)c1ccc(C(=O)N[C@@H]2CNC[C@H]2NC(=O)c2ccc3[nH]ncc3c2)cc1 | rat | plasma | intravenous | 559 µg | 10 min | single dose | 470 ng/mL
Cc1noc(C)c1Cn1cc(N2C(=O)N(Cc3cccc(O)c3)C(C)(C)C2=O)cn1 | male Sprague-Dawley rat | plasma | oral | 100 mg/kg | 8 h | single dose | 5.2 ng/mL
